Results pooled from the literature.
PIK3C2B: Phosphatidylinositol 4-phosphate 3-kinase C2 domain-containing subunit beta (PIK3C2B, Homo sapiens, UniProt O00750)
UCK1: UCK1 (Homo sapiens, UniProt Q9HA47)
Nectin-4: Nectin-4 (Homo sapiens, UniProt Q96NY8)

Cc1cc2nc3c(=O)[nH]c(=O)nc-3n(C[C@H](O)[C@H](O)[C@H](O)COP(=O)(O)OP(=O)(O)OC[C@H]3O[C@@H](n4cnc5c(N)ncnc54)[C@H](O)[C@@H]3O)c2cc1C
Kd (Heterogeneous nuclear ribonucleoprotein U-like protein 1 (HNRNPUL1, Homo sapiens, UniProt Q9BUJ2); binding; lysate): 11 nM

NC(=O)c1ncn([C@@H]2O[C@H](COP(=O)(O)O)[C@@H](O)[C@H]2O)c1N
Kd (Adenylosuccinate lyase (ADSL, Homo sapiens, UniProt P30566); binding; ITC): 34000 nM

CCC(=O)N1CCC(C(=O)N(C)CC(=O)N2CCN(c3nc(-c4cnc(N)nc4C(F)F)nc(N4CCOCC4)n3)CC2)CC1
Kd (PIK3C2B; binding; competition with immobilised ligand): 365 nM

Cc1cc(Nc2cc3ncccc3c(N[C@@H]3C[C@H]4CC[C@@H](C3)N4CCC#N)n2)n[nH]1
Kd (Serine/threonine-protein kinase 16 (STK16, Homo sapiens, UniProt O75716); binding; competition with immobilised ligand): 110 nM

Nc1ccn([C@@H]2O[C@H](CO)[C@@H](O)[C@H]2O)c(=O)n1
Kd (UCK1; binding; fluorescence): 15.9 nM

CCCC[C@@H]1NC(=O)[C@H](Cc2ccc(O)cc2)NC(=O)[C@@H]2CCCN2C(=O)[C@H](CCC(=O)O)NC(=O)[C@H](C)NC(=O)[C@H](Cc2ccccc2)NC(=O)[C@@H]2CSCCC(=O)N3CN(CN(C3)C(=O)CCSC[C@H](NC(C)=O)C(=O)N[C@@H](CC(C)(C)C)C(=O)N3CCC[C@H]3C(=O)N[C@@H](CCC(=O)O)C(=O)N[C@H](CCCCNC(=O)CCc3cn(CCOCCOCCOCCN(CCOCCOCCOCCC(=O)N[C@H]4CSCCC(=O)N5CN6CN(C5)C(=O)CCSC[C@H](NC(=O)[C@@H](CC(=O)O)NC(=O)[C@H](Cc5cccc7ccccc57)NC(=O)[C@@H]5CCCN5C4=O)C(=O)N[C@@H](CCSC)C(=O)N[C@@H](CCCCNC(=N)N)C(=O)N[C@@H](CC(=O)O)C(=O)N[C@@H](Cc4c[nH]c5ccccc45)C(=O)N[C@@H](CO)C(=O)N[C@@H]([C@@H](C)O)C(=O)N4CCC[C@H]4C(=O)N4C[C@H](O)C[C@H]4C(=O)N[C@@H](Cc4c[nH]c5ccccc45)C(=O)N[C@H](C(N)=O)CSCCC6=O)CCOCCOCCOCCn4cc(CCC(=O)NCCCC[C@H]5NC(=O)[C@H](CCC(=O)O)NC(=O)[C@@H]6CCCN6C(=O)[C@H](CC(C)(C)C)NC(=O)[C@@H](NC(C)=O)CSCCC(=O)N6CN7CN(C6)C(=O)CCSC[C@H](NC(=O)[C@H](Cc6ccc(O)cc6)NC(=O)[C@@H]6CCCN6C5=O)C(=O)N[C@@H](Cc5ccccc5)C(=O)N[C@@H](C)C(=O)N[C@@H](CCC(=O)O)C(=O)N5CCC[C@H]5C(=O)N[C@@H](Cc5ccc(O)cc5)C(=O)N[C@@H](CCCC)C(=O)N[C@H](C(N)=O)CSCCC7=O)nn4)nn3)C(=O)N3CCC[C@H]3C(=O)N[C@@H](Cc3ccc(O)cc3)C(=O)N2)C(=O)CCSC[C@@H](C(N)=O)NC1=O
Kd (Nectin-4; binding; SPR): 2.7 nM

[N-]=[N+]=N[C@@H]1[C@H](O)[C@@H](CO)O[C@H]1n1ccc(N)nc1=O
Kd (UCK1; binding; fluorescence): 65.7 nM

CCCC[C@@H]1NC(=O)[C@H](Cc2ccc(O)cc2)NC(=O)[C@@H]2CCCN2C(=O)[C@H](CC(=O)O)NC(=O)[C@H](C)NC(=O)[C@H](Cc2ccccc2)NC(=O)[C@@H]2CSCCC(=O)N3CN(CN(C3)C(=O)CCSC[C@@H](C(=O)N[C@@H](CNC(=O)Cn3cc(CCC(=O)NCCC(=O)N(C)CC(=O)N(C)CC(=O)N(C)CC(=O)N(C)CC(=O)N(C)CC(=O)N(C)CC(=O)N(C)CC(=O)N(C)CC(=O)N(C)CC(=O)N(C)CC(=O)N[C@H]4CSCCC(=O)N5CN6CN(C5)C(=O)CCSC[C@H](NC(=O)[C@@H](CC(=O)O)NC(=O)[C@H](Cc5cccc7ccccc57)NC(=O)[C@@H]5CCCN5C4=O)C(=O)N[C@@H](CCSC)C(=O)N[C@@H](CCCCNC(=N)N)C(=O)N[C@@H](CC(=O)O)C(=O)N[C@@H](Cc4c[nH]c5ccccc45)C(=O)N[C@@H](CO)C(=O)N[C@@H]([C@@H](C)O)C(=O)N4CCC[C@H]4C(=O)N4C[C@H](O)C[C@H]4C(=O)N[C@@H](Cc4c[nH]c5ccccc45)C(=O)N[C@H](C(N)=O)CSCCC6=O)nn3)C(N)=O)NC1=O)C(=O)CCSC[C@H](NC(C)=O)C(=O)N[C@@H](CC(C)(C)C)C(=O)N1CCC[C@H]1C(=O)N[C@@H](CCC(=O)O)C(=O)N[C@H](C)C(=O)N1CCC[C@H]1C(=O)N[C@@H](Cc1ccc(O)cc1)C(=O)N2
Kd (Nectin-4; binding; SPR): 2.6 nM

C=CC(=O)N1CCC(C(=O)NCC(=O)N2CCN(c3nc(-c4cnc(N)nc4C(F)F)nc(N4CCOCC4)n3)CC2)CC1
Kd (PIK3C2B; binding; competition with immobilised ligand): 81 nM

NC(=O)C1=CN([C@@H]2O[C@H](COP(=O)(O)OP(=O)(O)OC[C@H]3O[C@@H](n4cnc5c(N)ncnc54)[C@H](OP(=O)(O)O)[C@@H]3O)[C@@H](O)[C@H]2O)C=CC1
Kd (ZMO1885 (Zymomonas mobilis, UniProt Q5NLA1, D294W/Y343W); binding): 53000 nM

Nc1ncnc2c1ncn2[C@@H]1O[C@H](COP(=O)(O)O)[C@@H](O)[C@H]1O
Kd (Adenylosuccinate lyase (ADSL, Homo sapiens, UniProt P30566, R303C); binding; ITC): 130000 nM

CCCC[C@@H]1NC(=O)[C@H](Cc2ccc(O)cc2)NC(=O)[C@@H]2CCCN2C(=O)[C@H](CC(=O)O)NC(=O)[C@H](C)NC(=O)[C@H](Cc2ccccc2)NC(=O)[C@@H]2CSCCC(=O)N3CN(CN(C3)C(=O)CCSC[C@@H](C(=O)N[C@@H](C)C(N)=O)NC1=O)C(=O)CCSC[C@H](NC(C)=O)C(=O)N[C@@H](CC(C)(C)C)C(=O)N1CCC[C@H]1C(=O)N[C@@H](CCC(=O)O)C(=O)N[C@H](CCCCNC(=O)CCc1cn(CC(=O)N[C@H]3CSCCC(=O)N4CN5CN(C4)C(=O)CCSC[C@H](NC(=O)[C@@H](CC(=O)O)NC(=O)[C@H](Cc4cccc6ccccc46)NC(=O)[C@@H]4CCCN4C3=O)C(=O)N[C@@H](CCSC)C(=O)N[C@@H](CCCCNC(=N)N)C(=O)N[C@@H](CC(=O)O)C(=O)N[C@@H](Cc3c[nH]c4ccccc34)C(=O)N[C@@H](CO)C(=O)N[C@@H]([C@@H](C)O)C(=O)N3CCC[C@H]3C(=O)N3C[C@H](O)C[C@H]3C(=O)N[C@@H](Cc3c[nH]c4ccccc34)C(=O)N[C@H](C(N)=O)CSCCC5=O)nn1)C(=O)N1CCC[C@H]1C(=O)N[C@@H](Cc1ccc(O)cc1)C(=O)N2
Kd (Nectin-4; binding; SPR): 1 nM

Cc1cnc(-c2ccc(-c3ccc(NC(=O)Nc4c(F)cc(F)cc4F)cc3F)c3c2C(=O)NC3)[nH]1
Kd (Cytoplasmic tyrosine-protein kinase BMX (BMX, Homo sapiens, UniProt P51813); binding; competition with immobilised ligand): 14 nM

O=C(CCCCCCC(=O)Nc1ccc([C@H]2O[C@@H](CSc3nc(-c4ccccc4)c(-c4ccccc4)o3)C[C@@H](c3ccc(CO)cc3)O2)cc1)NO
Kd (Histone deacetylase 2 (HDAC2, Homo sapiens, UniProt Q92769); cell-free assay): > 30200 nM

CCC(=O)N1CCC(C(=O)NCC(=O)N2CCN(c3nc(-c4cnc(N)nc4C(F)F)nc(N4CCOCC4)n3)CC2)CC1
Kd (PIK3C2B; binding; competition with immobilised ligand): 85 nM

CC(=O)N[C@H](C(=O)N1C[C@H](O)C[C@H]1C(=O)NCc1ccc(-c2scnc2C)cc1)C(C)(C)SCCCCCCNC(=O)C[C@@H]1N=C(c2ccc(Cl)cc2)c2c(sc(C)c2C)-n2c(C)nnc21
Kd (Bromodomain-containing protein 3, BD1 (BRD3, Homo sapiens, UniProt Q15059); binding; ITC): 35 nM

CCN(CC)c1ccc2cc(C(=O)NCCNC(=O)c3ccc(-c4cc(-c5ccc(C#N)cc5)nc(-c5ccco5)c4)cc3)c(=O)oc2c1
Kd (Myc proto-oncogene protein (MYC, Homo sapiens, UniProt P01106); binding; SPR): 151 nM
